The source made the active and inactive calls. The rule behind the calls is not given here.

The values below come from ChEMBL document CHEMBL4765236, “Insights into the Antimicrobial Activity and Cytotoxicity of Engineered α-Helical Peptide Amphiphiles” (J Med Chem, 2016).

In data set [1] the test system is Cell membrane. The data set can be described thus: Induction of outer membrane permeabilization in Escherichia coli O157:H7 CICC 21530 assessed as increase in fluorescence intensity at 7.5 uM by NPN-dye based fluorescence assay. In kind it is subcellular.
The subject of data set [2] is Cell membrane. The data set can be described thus: Induction of cell membrane disruption in Escherichia coli O157:H7 CICC 21530 assessed as propidium iodide-positive cells at 1 times MIC measured after 30 mins by flow cytometry analysis (reference value: 5.7 %). In kind it is subcellular.
The subject of data set [3] is Cell membrane. Nature of the data set: Induction of cell membrane disruption in Escherichia coli O157:H7 CICC 21530 assessed as propidium iodide-positive cells at 2 times MIC measured after 30 mins by flow cytometry analysis (reference value: 5.7 %). The format is subcellular.
The test system of data set [4] is Cell membrane. The data set can be described thus: Induction of cell membrane disruption in Escherichia coli O157:H7 CICC 21530 assessed as propidium iodide-positive cells measured after 30 mins by flow cytometry analysis. The format is subcellular.
For data set [5], the system named is Staphylococcus aureus. Nature of the data set: Induction of morphological changes in Staphylococcus aureus ATCC 29213 assessed as membrane stunting at 1 times MIC after 60 mins by SEM analysis. The format is functional, organism-based. In short, it runs like this: (§1)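 S. aureus grown to exponential phase in MHB at 37 °C with shaking at 220 rpm. Cells washed twice in PBS, resuspended to OD600 0.2, then exposed to peptide at 1× MIC for 60 min at 37 °C; untreated cells served as control. Cells were pelleted, PBS-washed, fixed overnight in 2.5% glutaraldehyde at 4 °C, dehydrated through graded ethanol then tert-butanol, and imaged by SEM.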

In data set [6] the test system is Escherichia coli. The data set can be described thus: Induction of morphological changes in Escherichia coli O157:H7 CICC 21530 assessed as membrane stunting at 1 times MIC after 60 mins by SEM analysis. In kind it is functional, organism-based.
In data set [7] the test system is Staphylococcus aureus. The data set can be described thus: Induction of morphological changes in Staphylococcus aureus ATCC 29213 assessed as membrane blebbing at 1 times MIC after 60 mins by SEM analysis. The format is functional, organism-based. A digest of the protocol:
as §1

The test system of data set [8] is HepG2. The data set can be described thus: Induction of cell cycle arrest in human HepG2 cells assessed as accumulation at sub-G1 phase at 32 uM incubated for 24 hrs by annexin-V/FITC staining-based FACS flow cytometry analysis (reference value: 0.07%). In kind it is functional.
Data set [9] deals with HepG2. Nature of the data set: Induction of cell cycle arrest in human HepG2 cells assessed as accumulation at Go/G1 phase at 64 uM incubated for 24 hrs by annexin-V/FITC staining-based FACS flow cytometry analysis (reference value: 54.61 %). In kind it is functional.
The subject of data set [10] is HepG2. The data set can be described thus: Induction of cell cycle arrest in human HepG2 cells assessed as accumulation at S phase at 32 uM incubated for 24 hrs by annexin-V/FITC staining-based FACS flow cytometry analysis (reference value: 20.51 %). The format is functional.
Data set [11] relates to HepG2. The data set can be described thus: Induction of cell cycle arrest in human HepG2 cells assessed as accumulation at S phase at 64 uM incubated for 24 hrs by annexin-V/FITC staining-based FACS flow cytometry analysis (reference value: 20.51 %). In kind it is functional.
The subject of data set [12] is HepG2. The data set can be described thus: Induction of cell cycle arrest in human HepG2 cells assessed as accumulation at G2/M phase at 32 uM incubated for 24 hrs by annexin-V/FITC staining-based FACS flow cytometry analysis (reference value: 28.75 %). The format is functional.
For data set [13], the system named is HepG2. Nature of the data set: Induction of cell cycle arrest in human HepG2 cells assessed as accumulation at G2/M phase at 64 uM incubated for 24 hrs by annexin-V/FITC staining-based FACS flow cytometry analysis (reference value: 28.75 %). The format is functional.
The test system of data set [14] is Staphylococcus aureus. The data set can be described thus: Induction of morphological changes in Staphylococcus aureus ATCC 29213 assessed as membrane creeping at 1 times MIC after 60 mins by SEM analysis. In kind it is functional, organism-based. A digest of the protocol:
as §1

For data set [15], the system named is Staphylococcus aureus. Nature of the data set: Induction of morphological changes in Staphylococcus aureus ATCC 29213 assessed as membrane destruction at 1 times MIC after 60 mins by SEM analysis. In kind it is functional, organism-based. A digest of the protocol: as §1
The subject of data set [16] is Escherichia coli. Nature of the data set: Induction of morphological changes in Escherichia coli O157:H7 CICC 21530 assessed as membrane creeping at 1 times MIC after 60 mins by SEM analysis. The format is functional, organism-based.
Data set [17] deals with Escherichia coli. Nature of the data set: Induction of morphological changes in Escherichia coli O157:H7 CICC 21530 assessed as membrane destruction at 1 times MIC after 60 mins by SEM analysis. The format is functional, organism-based.
For data set [18], the system named is Staphylococcus aureus. Nature of the data set: Induction of morphological changes in Staphylococcus aureus ATCC 29213 assessed as membrane damage at 1 times MIC after 60 mins by TEM analysis. The format is functional, organism-based.
Data set [19] relates to Escherichia coli. Nature of the data set: Induction of morphological changes in Escherichia coli O157:H7 CICC 21530 assessed as membrane damage at 1 times MIC after 60 mins by TEM analysis. In kind it is functional, organism-based.
Data set [20] has as its system Escherichia coli. Nature of the data set: Induction of morphological changes in Escherichia coli O157:H7 CICC 21530 assessed as outflow of cytoplasm at 1 times MIC after 60 mins by TEM analysis. The format is functional, organism-based.
Data set [21] has as its system RAW264.7. The data set can be described thus: Antiinflammatory activity against mouse RAW264.7 cells assessed as inhibition of LPS-induced TNF-alpha production at 4 uM measured after 24 hrs by […] ELISA. The format is functional, cell-based. In short, it runs like this:
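RAW264.7 cells plated at 1-2 × 10^5 cells/mL and stimulated with 500 ng/mL LPS with or without peptide (0.5-64 µM) for 24 h at 37 °C. Controls were untreated cells and LPS alone. TNF-α in the supernatant measured by ELISA. NO measured by Griess reagent (1% sulfanilamide, 0.1% naphthylethylenediamine, 5% phosphoric acid).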

The test system of data set [22] is HepG2. Nature of the data set: Induction of morphological changes in human HepG2 cells assessed as roughness of cell membrane at 32 uM after 24 hrs by SEM analysis. In kind it is functional, cell-based.
In data set [23] the test system is HepG2. Nature of the data set: Induction of morphological changes in human HepG2 cells assessed as cell disruption at 32 uM after 24 hrs by SEM analysis. The format is functional, cell-based.
In data set [24] the test system is HepG2. The data set can be described thus: Induction of morphological changes in human HepG2 cells assessed as shriveled cells at 32 uM after 24 hrs by SEM analysis. In kind it is functional, cell-based.
Data set [25] relates to HepG2. The data set can be described thus: Induction of morphological changes in human HepG2 cells assessed as cytoskeleton damage at 32 uM after 24 hrs by SEM analysis. In kind it is functional, cell-based.
Data set [26] relates to HepG2. The data set can be described thus: Induction of apoptosis in human HepG2 cells assessed as nucleus budding at 32 uM incubated for 2 to 4 hrs by DAPI staining based confocal microscopy. The format is functional, cell-based. As to conditions: time 2-4 hrs. A digest of the protocol:
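HepG2 cells treated with 32 µM peptide for 2, 4 or 8 h and stained with DAPI. Nuclear morphology imaged by confocal microscopy, with untreated cells as control.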

Data set [27] in a line: Drug distribution in human HepG2 cells assessed as fluorescence signal in presence of FITC-labelled peptide at 32 uM measured after 8 hrs by DAPI staining based confocal microscopy. The note with it: hepg2, 8 h. In kind it is ADME, cell-based. In short, it runs like this: (§2)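 HepG2 cells incubated with FITC-labelled peptide at 32 µM. Fluorescence distribution imaged by confocal laser-scanning microscopy at intervals (1, 4 and 8 h).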

The subject of data set [28] is Escherichia coli. The data set can be described thus: Bactericidal activity against Escherichia coli O157:H7 CICC 21530 assessed as bacterial killing at 1 times MIC measured within 5 mins by time kill assay. In kind it is functional, organism-based. The note with it: time min <5.
Data set [29] deals with HepG2. The data set can be described thus: Induction of ROS generation in human HepG2 cells assessed as increase in fluorescence intensity up to 32 uM by DCFH-DA staining-based fluorescence analysis. The format is functional, cell-based. As to conditions: dose microM <=32, time 8.0 hrs, TDE = time-dependent effect.
Data set [30] can be described thus: Drug localization in cytoplasm of human HepG2 cells assessed as fluorescent signal in presence of FITC-labelled peptide at 32 uM measured up to 8 hrs by DAPI staining based confocal microscopy. As to conditions: hepg2, 8 h. The format is ADME, subcellular. In short, it runs like this:
as §2

Regarding H-WGEAFSAGVHRLANGGNG-NH2, the result in data set [1] was inactive. The Activity in data set [2] is 22.9%; in data set [3], 27.7%; in data set [4], “Dose-dependent effect”; in data set [8] it was 1.06%; in data set [9] it was 34.77%; in [10] it was 25.26%. Besides, the Activity in data set [11] was 31.61%; in [12], 29.33%; in data set [13], 30.85%. For the same substance, the result in data set [5], in data set [6], in data set [7], in data set [14], in [15] and in data set [16] was Active. The result in data set [17] was Active.
As to H-WLRAFRRLVRRLARGLRR-NH2, the Activity is 91.1% in [2]; 98% in data set [3]; “Dose-dependent effect” in data set [4]; 24.8% in data set [8]; 5.83% in [9]; 33.17% in [10]. In addition, the Activity in data set [11] is 11.48%; in data set [12], 21.23%; in data set [13], 5.67%; in data set [29], “Tde”. Moreover, the outcome in [5], in [6], in data set [7], in [18], in [19] and in data set [20] was Active. For the same substance, the outcome in data set [21], in data set [22], in data set [23], in data set [24], in data set [25] and in data set [26] was Active. Further, the result in data set [28], in [14], in data set [15], in [16] and in [17] was Active. Besides, in data set [27], the Drug uptake entry was “Active”.
Consider H-WLRAFRRLVRRLARLLRR-NH2, for which the Drug uptake result in data set [30] is “Not Active”.
